Experimental findings from ChEMBL document CHEMBL3608292, “Synthesis and biological evaluation of novel myrtucommulones and structural analogues that target mPGES-1 and 5-lipoxygenase” (Eur J Med Chem, 2015) are described below.

Bounds are passed on as bounds.

One experiment deals with T1, Prostaglandin E synthase (Homo sapiens, UniProt O14684).
T1 sequence (O14684 whole entry): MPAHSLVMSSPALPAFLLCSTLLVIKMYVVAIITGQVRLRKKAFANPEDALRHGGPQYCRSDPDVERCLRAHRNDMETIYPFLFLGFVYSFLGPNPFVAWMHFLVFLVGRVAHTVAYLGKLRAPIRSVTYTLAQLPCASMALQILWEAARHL
Kind of experiment: Inhibition of mPGES-1 in microsomal membranes isolated from interleukin-1beta-stimulated human A549 cells using PGH2 as substrate assessed as PGE2 formation preincubated for 15 mins followed by substrate addition measured after 1 min by RP-HPLC analysis. Format: cell membranes. The procedure, abridged:
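A549 cells kept 16 h in DMEM with 2% FCS, then 1 ng/ml IL-1β for 72 h. Cells homogenized and sonicated, microsomes obtained by centrifugation at 10,000 × g then 174,000 × g. Microsomes in 0.1 M potassium phosphate pH 7.4 with 2.5 mM glutathione, preincubated 15 min with compound or 0.3% DMSO. 20 µM PGH₂ (final) for 1 min at 4 °C. Stopped with FeCl₂/citric acid containing 11β-PGE₂, solid-phase extraction, RP-HPLC with UV at 195 nm.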

Experiment [1] addresses T2, Polyunsaturated fatty acid 5-lipoxygenase (Homo sapiens, UniProt P09917).
T2 sequence (P09917 whole entry): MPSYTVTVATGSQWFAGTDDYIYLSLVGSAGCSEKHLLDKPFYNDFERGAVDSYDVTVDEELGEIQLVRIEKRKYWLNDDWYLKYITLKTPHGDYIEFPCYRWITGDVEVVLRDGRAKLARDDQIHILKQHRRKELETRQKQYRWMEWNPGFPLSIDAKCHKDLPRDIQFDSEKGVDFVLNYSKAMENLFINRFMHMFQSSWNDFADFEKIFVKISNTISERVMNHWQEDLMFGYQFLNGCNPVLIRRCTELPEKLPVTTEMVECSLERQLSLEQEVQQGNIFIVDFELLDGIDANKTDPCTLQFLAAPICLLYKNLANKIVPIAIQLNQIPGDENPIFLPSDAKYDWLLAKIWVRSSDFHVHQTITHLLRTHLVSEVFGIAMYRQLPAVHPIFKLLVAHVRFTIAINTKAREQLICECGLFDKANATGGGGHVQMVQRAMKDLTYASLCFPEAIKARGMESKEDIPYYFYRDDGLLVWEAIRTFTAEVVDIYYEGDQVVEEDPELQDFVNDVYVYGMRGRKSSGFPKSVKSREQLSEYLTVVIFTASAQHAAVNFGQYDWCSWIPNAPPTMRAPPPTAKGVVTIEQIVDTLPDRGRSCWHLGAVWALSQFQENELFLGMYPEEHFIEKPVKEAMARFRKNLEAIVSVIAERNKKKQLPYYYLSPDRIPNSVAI
Description: Inhibition of recombinant human 5-LO expressed in Escherichia coli BL21 using arachidonic acid as substrate assessed as formation of all-trans isomer of LTB4, 5-H(P)ETE preincubated for 5 to 10 mins followed by substrate addition measured after 10 mins by HPLC analysis.

For experiment [2], the target named is T3, Polyunsaturated fatty acid 5-lipoxygenase (Homo sapiens) (UniProt P09917).
T3 sequence (whole entry): T2 sequence (P09917 whole entry)
Kind of experiment: Inhibition of recombinant human 5-LO expressed in Escherichia coli BL21 using arachidonic acid as substrate assessed as remaining activity at 10 uM preincubated for 5 to 10 mins followed by substrate addition measured after 10 mins by HPLC analysis relative to control. In a few lines: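 5-LO expressed in E. coli BL21 from pT3-5-LO plasmid at 37 °C, then partially purified. Enzyme with compound held 5–10 min at 4 °C, prewarmed 30 s at 37 °C. Reaction started with 2 mM CaCl₂ plus 20 µM AA, stopped after 10 min at 37 °C with ice-cold methanol. All-trans LTB₄ isomers and 5-H(P)ETE quantified by HPLC. BWA4C used as control.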

The target of experiment [3] is T2, Polyunsaturated fatty acid 5-lipoxygenase. Kind of experiment: Inhibition of 5-LO in ionophore A23187-stimulated human PMNL using arachidonic acid as substrate assessed as formation of LTB4, 5(S),12(S)-DiHETE, 5-H(p)ETE preincubated for 15 mins followed by substrate and ionophore addition measured after 10 mins by HPLC analysis.
The target of experiment [4] is T3, Polyunsaturated fatty acid 5-lipoxygenase (Homo sapiens). Kind of experiment: Inhibition of 5-LO in ionophore A23187-stimulated human PMNL using arachidonic acid as substrate assessed as remaining activity at 10 uM preincubated for 15 mins followed by substrate and ionophore addition measured after 10 mins by HPLC analysis relative to control. In a few lines:
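Human PMNL isolated by dextran sedimentation, density-gradient centrifugation and hypotonic erythrocyte lysis. 5 × 10⁶ cells/ml in PBS pH 7.4 with 1 mg/ml glucose and 1 mM CaCl₂. Compounds preincubated 15 min at 37 °C, then ionophore A23187 plus 20 µM AA for 10 min at 37 °C. Stopped with methanol/HCl, PGB₁ internal standard. 5-LO metabolites analysed by HPLC. BWA4C used as control.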

The next experiment concerns Jurkat. Kind of experiment: Cytotoxicity against human Jurkat cells assessed as induction of cell death after 48 hrs by MTT assay. Format: functional, cell-based. In a few lines:
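Jurkat T cells grown in RPMI 1640 with 10% heat-inactivated FCS, 10 mM HEPES, penicillin/streptomycin at 37 °C, 5% CO₂. Seeded at 2 × 10⁴ per well. Compounds or 0.3% DMSO vehicle added for 48 h. MTT then added until blue staining, cells lysed overnight in 10% SDS/20 mM HCl, absorbance read at 570 nm. Three to four independent experiments.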
(In general: Tetrazolium dyes change colour on reduction, which living cells bring about.)

In experiment [5] the target is Prostaglandin G/H synthase 1 (Homo sapiens, UniProt P23219). Description: Inhibition of COX-1 in human platelet using arachidonic acid as substrate assessed as formation of 12-HHT preincubated for 10 mins followed by substrate addition measured after 5 mins by HPLC analysis.
Chain of Prostaglandin G/H synthase 1 (P23219 whole entry): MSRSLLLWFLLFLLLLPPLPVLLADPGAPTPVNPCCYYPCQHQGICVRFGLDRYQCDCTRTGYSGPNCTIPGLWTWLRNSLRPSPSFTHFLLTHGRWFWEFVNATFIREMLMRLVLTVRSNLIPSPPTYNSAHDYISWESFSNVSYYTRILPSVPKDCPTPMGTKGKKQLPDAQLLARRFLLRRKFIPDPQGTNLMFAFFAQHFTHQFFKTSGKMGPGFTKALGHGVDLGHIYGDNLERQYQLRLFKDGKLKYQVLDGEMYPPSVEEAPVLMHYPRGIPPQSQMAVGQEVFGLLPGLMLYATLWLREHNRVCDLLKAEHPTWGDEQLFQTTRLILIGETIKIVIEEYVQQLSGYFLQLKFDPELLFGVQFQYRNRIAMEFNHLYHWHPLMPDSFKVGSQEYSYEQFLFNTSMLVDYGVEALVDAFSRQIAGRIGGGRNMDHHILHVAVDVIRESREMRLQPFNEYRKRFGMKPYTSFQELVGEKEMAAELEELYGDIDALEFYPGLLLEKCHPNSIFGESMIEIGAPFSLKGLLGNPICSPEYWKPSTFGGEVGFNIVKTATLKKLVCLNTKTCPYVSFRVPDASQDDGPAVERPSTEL
Experiment [6] deals with T2, Polyunsaturated fatty acid 5-lipoxygenase. Kind of experiment: Inhibition of 5-LO in human PMNL using arachidonic acid as substrate preincubated for 10 mins followed by substrate addition measured after 10 mins by HPLC analysis.
For experiment [7] the target is unchanged. Kind of experiment: Inhibition of recombinant human 5-LO expressed in Escherichia coli BL21 using arachidonic acid as substrate assessed as formation of LTB4, 5(S),12(S)-DiHETE, 5-H(p)ETE preincubated for 5 to 10 mins followed by substrate addition measured after 10 mins by HPLC.

Broadly, the IC50 is the concentration that gives 50% inhibition. What is called EC50 is the concentration that produces a half-maximal response. With `CC(C)C(C1=C(O)C(C)(C)C(=O)C(C)(C)C1=O)c1c(O)c(C(=O)c2ccccc2)c(O)c(C(C2=C(O)C(C)(C)C(=O)C(C)(C)C2=O)C(C)C)c1O` (centres undefined), the IC50 on Prostaglandin E synthase is 5 µM; in [1], more than 10 µM; in [3], more than 10 µM. For the same compound, the Activity in [2] came out at 82.9%; in experiment [4], 69.7%. In the experiment with Jurkat, the EC50 was more than 30 µM.
Turning to `CC(C)C(C1=C(O)CC(C)(C)CC1=O)c1c(O)c(C(=O)c2ccccc2)c(O)c(C(C2=C(O)CC(C)(C)CC2=O)C(C)C)c1O` (centres undefined), the IC50 is 3.5 µM on Prostaglandin E synthase, 8.6 µM in [1] and more than 10 µM in experiment [3]. For the same compound, the Activity in experiment [4] came out at 66.1%. Moreover, the half-maximal effective concentration (EC50) in the experiment with Jurkat is 4.4 µM.
As to `CC(C)C(=O)c1c2c(c(O)c3c1OC1=C(C(=O)C(C)(C)C(=O)C1(C)C)C3C(C)C)C(C(C)C)C1=C(O2)C(C)(C)C(=O)C(C)(C)C1=O` (centres undefined), the IC50 (on Prostaglandin E synthase; in experiment [1]; in experiment [3]) was more than 10 µM throughout. For the same compound, the Activity was determined as 95% in [2] and 69.5% in experiment [4]. For the same compound, the 50% effective concentration (EC50) in the experiment on Jurkat was 17.1 µM.
As for `CC(C)C(C1=C(O)CC(C)(C)CC1=O)c1c(O)c(C(C2=C(O)CC(C)(C)CC2=O)C(C)C)c(O)c(C(C2=C(O)CC(C)(C)CC2=O)C(C)C)c1O` (centres undefined), the values for the IC50 (at Prostaglandin E synthase; in [1]; in [3]) were 0.68 µM, 2.8 µM and more than 10 µM, respectively. Further, in [4], the Activity was found to be 83.5%. For the same compound, the EC50 in the experiment with Jurkat is 6.2 µM.
Regarding `CC(C)C(=O)c1c(O)c([C@H](C2=C(O)C(C)(C)C(=O)C(C)(C)C2=O)C(C)C)c(O)c([C@H](C2=C(O)C(C)(C)C(=O)C(C)(C)C2=O)C(C)C)c1O` [MYRTUCOMMULONE A], the IC50 is 1 µM on Prostaglandin E synthase; 15 µM in experiment [1]; 3.2 µM in experiment [3]; 17 µM in experiment [5]; 1.8 µM in [6]; 5 µM in experiment [7]. In addition, the half-maximal effective concentration (EC50) in the experiment on Jurkat is 2.4 µM.
